Measurements: ChEMBL document CHEMBL1165950, “Design and synthesis of new potent anticancer pyrazoles with high FLT3 kinase inhibitory selectivity” (Bioorg Med Chem, 2010)

Legend:
Type in all cases: functional
KM12 [1] = experiment: Cytotoxicity against human KM12 cells assessed as cell growth at 100 nM after 48 hrs by sulforhodamine B assay; settings: KM12, 48 h, read-out: Activity
SF-539 = experiment: Cytotoxicity against human SF539 cells assessed as cell growth at 100 nM after 48 hrs by sulforhodamine B assay; settings: SF-539, 48 h, read-out: Activity
SK-MEL-5 = experiment: Cytotoxicity against human SK-MEL-5 cells assessed as cell growth at 100 nM after 48 hrs by sulforhodamine B assay; settings: SK-MEL-5, 48 h, read-out: Activity
OVCAR-3 = experiment: Cytotoxicity against human OVCAR-3 cells assessed as cell growth at 100 nM after 48 hrs by sulforhodamine B assay; settings: OVCAR-3, 48 h, read-out: Activity
ACHN [2] = experiment: Cytotoxicity against human ACHN cells assessed as cell growth at 100 nM after 48 hrs by sulforhodamine B assay; settings: read-out: Activity
Summary of the method: (§1)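 NCI-60 five-dose screen. Cells were grown in RPMI 1640 with 5% FBS and 2 mM L-glutamine, plated at 5000–40,000 cells/well and preincubated for 24 h. Time-zero plates were TCA-fixed. DMSO-solubilized drug was added at five concentrations (10-fold or ½-log serial dilutions) for 48 h at 37 °C, 5% CO2. Cells were TCA-fixed, stained with 0.4% SRB and read at 515 nm. Percent growth used time-zero, control and test absorbances.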

A498 = experiment: Cytotoxicity against human A498 cells assessed as cell growth at 10 uM; settings: read-out: Activity
Summary of the method: (§2)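 Single-dose NCI-60 screen at 10 µM. Cells were grown in RPMI 1640 with 5% FBS and 2 mM L-glutamine, then treated for 48 h at 37 °C. Protein was measured by SRB staining with absorbance at 515 nm. Percentage growth was recorded, and inhibition percentage was calculated as 100 minus growth percentage.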

T47D [3] = experiment: Cytotoxicity against human T47D cells assessed as cell growth at 10 uM; settings: read-out: Activity
Summary of the method: (§3)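 NCI-60 screen: cells grown in RPMI 1640 with 5% FBS and 2 mM L-glutamine, plated at 5000–40,000 cells/well according to doubling time, and preincubated 24 h at 37 °C, 5% CO2. The single 10 µM dose (DMSO stock) was added, then incubated 48 h. Cells were TCA-fixed and stained with 0.4% SRB, read at 515 nm, and growth % calculated against time-zero and control plates.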

MDA-MB-468 = experiment: Cytotoxicity against human MDA-MB-468 cells assessed as cell growth at 10 uM; settings: read-out: Activity; summary of the method: as §3
HL-60(TB) = experiment: Cytotoxicity against human HL-60(TB) cells assessed as cell growth at 0.001 uM after 48 hrs by sulforhodamine B assay; settings: HL-60, 48 h, read-out: Activity
Summary of the method: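 NCI 60-cell panel. Cells are grown in RPMI 1640 with 5% FBS and 2 mM L-glutamine, seeded at 5000–40,000 cells/well according to doubling time, and preincubated 24 h. Time-zero plates are TCA-fixed. Compound from DMSO stock is given at five 10-fold or 1/2-log concentrations for 48 h at 37 °C, 5% CO2. Suspension cells are fixed with 80% TCA (final 16%) and SRB-stained, with absorbance at 515 nm. Percent growth is derived from Tz, control and test readings.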

HCT-15 = experiment: Cytotoxicity against human HCT15 cells assessed as cell growth at 1 uM after 48 hrs by sulforhodamine B assay; settings: HCT-15, 48 h, read-out: Activity
U-251 [4] = experiment: Cytotoxicity against human U251 cells assessed as cell growth at 1 uM after 48 hrs by sulforhodamine B assay; settings: U-251, 48 h, read-out: Activity
EKVX [5] = experiment: Cytotoxicity against human EKVX cells assessed as cell growth at 0.01 uM after 48 hrs by sulforhodamine B assay; settings: read-out: Activity
SF-268 = experiment: Cytotoxicity against human SF268 cells assessed as cell growth at 0.001 uM after 48 hrs by sulforhodamine B assay; settings: SF-268, 48 h, read-out: Activity
U-251 [6] = experiment: Cytotoxicity against human U251 cells assessed as cell growth at 0.001 uM after 48 hrs by sulforhodamine B assay; settings: U-251, 48 h, read-out: Activity
786-0 = experiment: Cytotoxicity against human 786-0 cells assessed as cell growth at 0.001 uM after 48 hrs by sulforhodamine B assay; settings: 786-0, 48 h, read-out: Activity; summary of the method: as §1
SN12C = experiment: Cytotoxicity against human SN12C cells assessed as cell growth at 0.001 uM after 48 hrs by sulforhodamine B assay; settings: read-out: Activity
EKVX [7] = experiment: Growth inhibition of human EKVX cells after 48 hrs by sulforhodamine B assay; settings: for CC50: read-out: LC50 (the source's name)
Summary of the method: (§4)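 NCI five-dose SRB assay in RPMI 1640 with 5% FBS and 2 mM L-glutamine. Cells were preincubated 24 h, then exposed 48 h at 37 °C to five concentrations (10-fold or half-log serial dilutions from DMSO stocks). TCA fixation, SRB staining, and absorbance at 515 nm followed. IC50 was taken where [(Ti−Tz)/(C−Tz)]×100 = 50, with Tz as time-zero cell density.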

KM12 [8] = experiment: Growth inhibition of human KM12 cells after 48 hrs by sulforhodamine B assay; settings: KM12, 48 h; for CC50: read-out: LC50 (the source's name)
Summary of the method: (§5)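 NCI 60-cell screen, five-dose mode. Cells grown in RPMI 1640 with 5% FBS and 2 mM L-glutamine and plated at 5000-40,000 cells/well according to doubling time. After 24 h preincubation, a Tz plate was TCA-fixed. Five concentrations (10-fold or 1/2 log dilutions) were applied for 48 h at 37 °C. SRB staining read at 515 nm. IC50 taken from [(Ti-Tz)/(C-Tz)]×100 = 50.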

IGROV-1 = experiment: Growth inhibition of human IGROV1 cells after 48 hrs by sulforhodamine B assay; settings: IGROV-1, 48 h; for CC50: read-out: LC50 (the source's name); summary of the method: as §5
CCRF-CEM = experiment: Cytotoxicity against human CCRF-CEM cells assessed as cell growth at 100 nM after 48 hrs by sulforhodamine B assay; settings: read-out: Activity; summary of the method: as §1
ACHN [9] = experiment: Growth inhibition of human ACHN cells after 48 hrs by sulforhodamine B assay; summary of the method: as §4
T47D [10] = experiment: Growth inhibition of human T47D cells after 48 hrs by sulforhodamine B assay; summary of the method: as §5
UACC-62 = experiment: Cytotoxicity against human UACC62 cells assessed as cell growth at 1 uM after 48 hrs by sulforhodamine B assay; settings: UACC-62, 48 h, read-out: Activity
HT-29 = experiment: Cytotoxicity against human HT-29 cells assessed as cell growth at 10 uM; settings: read-out: Activity; summary of the method: as §2
MDA-MB-435 = experiment: Cytotoxicity against human MDA-MB-435 cells assessed as cell growth at 10 uM after 48 hrs by sulforhodamine B assay; settings: MDA-MB-435, 48 h, read-out: Activity
DU-145 = experiment: Cytotoxicity against human DU145 cells assessed as cell growth at 10 uM after 48 hrs by sulforhodamine B assay; settings: DU-145, 48 h, read-out: Activity

Row | Compound | growth at 0.1 µM (KM12 [1]) | growth at 0.1 µM (SF-539) | growth at 0.1 µM (SK-MEL-5) | growth at 0.1 µM (OVCAR-3) | growth at 0.1 µM (ACHN [2]) | growth at 10 µM (A498) | growth at 10 µM (T47D [3]) | growth at 10 µM (MDA-MB-468) | growth at 0.001 µM (HL-60(TB)) | growth at 1 µM (HCT-15) | growth at 1 µM (U-251 [4]) | growth at 0.01 µM (EKVX [5]) | growth at 0.001 µM (SF-268) | growth at 0.001 µM (U-251 [6]) | growth at 0.001 µM (786-0) | growth at 0.001 µM (SN12C) | GI50 (EKVX [7]) | TGI (EKVX [7]) | CC50 (EKVX [7]) | GI50 (KM12 [8]) | other results
1 | COc1cc(C)cc(-c2c(-c3ccnc(-c4ccc(N(C)C)cc4)c3)cnn2CC#N)c1 | -36% | -29% | -21% | -20% | 34% | 21.3% | 46.5% | -23.1% | 82% | 9% | 6% | 81% | 98% | 95% | 95% | 97% | 0.29 µM | > 100 µM | > 100 µM | 0.0475 µM | TGI (KM12 [8]): 0.264 µM; CC50 (KM12 [8]): > 100 µM; GI50 (IGROV-1): 0.0608 µM; TGI (IGROV-1): 40.9 µM; CC50 (IGROV-1): > 100 µM; growth at 0.1 µM (CCRF-CEM): 11%; GI50 (ACHN [9]): 0.068 µM; LC50 (concentration giving 50% net cell kill) (ACHN [9]): > 100 µM; TGI (ACHN [9]): > 100 µM; GI50 (T47D [10]): 0.056 µM; LC50 (T47D [10]): > 100 µM; TGI (T47D [10]): > 100 µM; growth at 1 µM (UACC-62): 18%; growth at 10 µM (HT-29): -33.3%; growth at 10 µM (MDA-MB-435): -23%; growth at 10 µM (DU-145): -48%
2 | COc1cc(C)cc(-c2c(-c3ccnc(-c4ccc(C(C)=O)cc4)c3)cnn2CC#N)c1 | 85% | 92% | 85% | 92% | 90% | 83% | 45.6% | 26% | 101% | 12% | 4% | 97% | 97% | 104% | 102% | 94% | 5.8 µM | > 100 µM | > 100 µM | 2.87 µM | TGI (KM12 [8]): > 100 µM; CC50 (KM12 [8]): > 100 µM; GI50 (IGROV-1): 3.57 µM; TGI (IGROV-1): > 100 µM; CC50 (IGROV-1): > 100 µM; growth at 0.1 µM (CCRF-CEM): 84%; GI50 (ACHN [9]): 3.76 µM; LC50 (concentration giving 50% net cell kill) (ACHN [9]): > 100 µM; TGI (ACHN [9]): > 100 µM; GI50 (T47D [10]): 2.42 µM; LC50 (T47D [10]): > 100 µM; TGI (T47D [10]): 8.02 µM; growth at 1 µM (UACC-62): 25%; growth at 10 µM (HT-29): 15.2%; growth at 10 µM (MDA-MB-435): 16%; growth at 10 µM (DU-145): 15%
3 | Cc1cc(O)cc(-c2nn(CC#N)cc2-c2ccnc(-c3ccc(N(C)C)cc3)c2)c1 | 66% | 91% | 82% | 85% | 93% | 51.1% | 17.7% | -13.9% | 100% | 14% | 8% | 86% | 97% | 101% | 102% | 97% | 3.92 µM | 92.8 µM | > 100 µM | 1.63 µM | TGI (KM12 [8]): 7.66 µM; CC50 (KM12 [8]): 29.2 µM; GI50 (IGROV-1): 3.91 µM; TGI (IGROV-1): 24.8 µM; CC50 (IGROV-1): > 100 µM; growth at 0.1 µM (CCRF-CEM): 96%; GI50 (ACHN [9]): 3.73 µM; LC50 (concentration giving 50% net cell kill) (ACHN [9]): > 100 µM; TGI (ACHN [9]): 23.7 µM; GI50 (T47D [10]): 2.59 µM; LC50 (T47D [10]): > 100 µM; TGI (T47D [10]): 12.4 µM; growth at 1 µM (UACC-62): 10%; growth at 10 µM (HT-29): 20.5%; growth at 10 µM (MDA-MB-435): -31%; growth at 10 µM (DU-145): -66%
